The results in this text go back to ChEMBL document CHEMBL1132240, “Design and synthesis of modified quinolones as antitumoral acridones” (J Med Chem, 1999).

Assay [1] deals with CHO. In words: Cytotoxic activity against solid tumor, CHO (Chinese hamster ovaric carcinoma) concentration of agent required to reduce cell viability by 50%. The note with it: Cricetulus griseus. In kind it is functional, cell-based. Put shortly: (§1)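 Modified MTT assay. Cells seeded per well with graded drug: CHO 2.5 × 10^3, B16 5 × 10^3, P388 and LLC 10^4, HL-60 and LoVo 5 × 10^4. After 68 h, MTT (2.5 mg/mL) added for 4 h at 37 °C. Formazan dissolved in DMSO and A550 read. Inhibition taken as fractional A550 decrease vs control. IC50/IC90 from Chou's median-effect equation.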

The subject of assay [2] is LoVo. In words: Cytotoxic activity against solid tumor, LoVo, (human colon adenocarcinoma) concentration of agent required to reduce cell viability by 90%. It is filed as functional. Put shortly: as §1
Assay [3] in a line: Ratio of cytotoxicity of compound towards bone marrow sample and to that of HL-60 was determined as IC90BM/IC90HL. In kind it is functional. Put shortly: (§2)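 Second-stage assay on HL-60 (5 × 10^4/well) and soybean-agglutinin-negative mononuclear marrow cells (5 × 10^5/well) from six healthy donors. Four wells per concentration, 48 h at 37 °C, then [125I]iododeoxyuridine plus fluorodeoxyuridine for 18 h. Inhibition from fractional uptake decrease; IC50/IC90 by median-effect equation. Ranges are antilog(mean log ± 2SD); ratios use mean antilogs.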

Assay [4] concerns P388. In words: Cytotoxic activity against murine lymphocytic leukemia P388 concentration of agent required to reduce cell viability by 50%. It is filed as functional, cell-based. To be noted: Mus musculus. Put shortly: as §1
Assay [5] relates to HL-60. As to the kind of experiment: Cytotoxic activity against human promyelocytic leukemia HL-60 concentration of agent required to reduce cell viability by 90%. It is filed as functional. Put shortly:
as §1

The species entered for assay [6] is Homo sapiens. As to the kind of experiment: Relative cytotoxicity against human bone marrow samples. In kind it is functional. An outline of the steps:
as §2

For assay [7], the system named is P388. As to the kind of experiment: Cytotoxic activity against murine lymphocytic leukemia P388 concentration of agent required to reduce cell viability by 90%. It is filed as functional. To be noted: Mus musculus. An outline of the steps: as §1
For assay [8], the system named is B16. In words: Cytotoxic activity against solid tumor, B16 (murine melanoma) concentration of agent required to reduce cell viability by 50%. In kind it is functional, cell-based. The note with it: Mus musculus. Put shortly:
as §1

Assay [9] can be described thus: Ratio of cytotoxicity of compound towards bone marrow sample and to that of HL-60 was determined as IC50BM/IC90HL. It is filed as functional. Put shortly: as §2
Assay [10] has as its system Lewis lung carcinoma cell line. As to the kind of experiment: Cytotoxic activity against solid tumor LLC(Lewis lung carcinoma), concentration of agent required to reduce cell viability by 50%. In kind it is functional, cell-based. To be noted: Mus musculus. An outline of the steps:
as §1

Assay [11] concerns HL-60. In words: Cytotoxic activity against human promyelocytic leukemia HL-60 concentration of agent required to reduce cell viability by 50%. In kind it is functional, cell-based. An outline of the steps:
as §1

In assay [12] the test system is LoVo. As to the kind of experiment: Cytotoxic activity against solid tumor, LoVo, (human colon adenocarcinoma) concentration of agent required to reduce cell viability by 50%. It is filed as functional, cell-based. Put shortly:
as §1

The subject of assay [13] is HL-60. As to the kind of experiment: (§3) Relative cytotoxicity against human promyelocytic leukemia(HL-60) cells. In kind it is functional. Put shortly:
as §2

Assay [14] deals with B16. As to the kind of experiment: Cytotoxic activity against solid tumor, B16 (murine melanoma) concentration of agent required to reduce cell viability by 90%. In kind it is functional. To be noted: Mus musculus. Put shortly: as §1
Assay [15] is described as follows: Ratio of cytotoxicity of compound towards bone marrow sample and to that of HL-60 was determined as IC50BM/IC50HL. In kind it is functional. An outline of the steps:
as §2

Assay [16] has as its system HL-60. The description is as §3. In kind it is functional, cell-based. Put shortly:
as §2

For assay [17], the system named is CHO. In words: Cytotoxic activity against solid tumor, CHO (Chinese hamster ovaric carcinoma) concentration of agent required to reduce cell viability by 90%. In kind it is functional. To be noted: Cricetulus griseus. An outline of the steps:
as §1

Assay [18] concerns Lewis lung carcinoma cell line. As to the kind of experiment: Cytotoxic activity against solid tumor LLC(Lewis lung carcinoma), concentration of agent required to reduce cell viability by 90%. To be noted: Mus musculus. It is filed as functional. An outline of the steps: as §1
Assay [19] relates to B16. In words: Cytotoxic activity against solid tumor, B16 (murine melanoma) Concentration of agent required to reduce cell viability by 90%. In kind it is functional. The note with it: Mus musculus. An outline of the steps: as §1
Assay [20] relates to P388. In words: Cytotoxic activity against Murine Lymphocytic Leukemia P388 Concentration of agent required to reduce cell viability by 50%. In kind it is functional, cell-based. The note with it: Mus musculus. An outline of the steps: as §1
Assay [21] has as its system P388. As to the kind of experiment: In vivo antitumor activity against Murine P388 Leukemia at 60 mg/kg dose;(Median survival time of treated mice)/(median survival time of controls) x100. It is filed as functional, Mus musculus. An outline of the steps:
(§4)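 Female BD2F1 mice (8 weeks, 20-22 g), eight per group, given 10^5 P388 cells ip on day 0. From 24 h later, drug was given ip once daily for 9 days as a micronized suspension in 0.5% carboxymethylcellulose. Deaths were recorded daily over a 33-day study. %T/C = median survival time of treated / median survival time of controls × 100; >125 taken as significant.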

Assay [22] deals with P388. As to the kind of experiment: Cytotoxic activity Murine Lymphocytic Leukemia P388 Concentration of agent required to reduce cell viability by 90%. It is filed as functional. The note with it: Mus musculus. Put shortly:
as §1

For assay [23], the system named is HL-60. In words: Cytotoxic activity against Human promyelocytic Leukemia HL-60 Concentration of agent required to reduce cell viability by 90%. In kind it is functional. Put shortly: as §1
For assay [24], the species on record is Homo sapiens. As to the kind of experiment: Relative cytotoxicity against Human bone marrow samples; Value is in range, activity expressed as IC50. In kind it is functional. Put shortly: as §2
For assay [25], the system named is CHO. As to the kind of experiment: Cytotoxic activity against solid tumor, CHO (Chinese hamster ovaric carcinoma) Concentration of agent required to reduce cell viability by 90%. In kind it is functional. To be noted: Cricetulus griseus. Put shortly: as §1
The test system of assay [26] is P388. In words: In vivo antitumor activity against Murine P388 Leukemia at 20 mg/kg dose;(Median survival time of treated mice)/(median survival time of controls) x100. In kind it is functional, Mus musculus. An outline of the steps:
as §4

Assay [27] has as its system HL-60. In words: Cytotoxic activity against Human promyelocytic Leukemia HL-60 Concentration of agent required to reduce cell viability by 50%. In kind it is functional, cell-based. An outline of the steps: as §1
Assay [28] concerns LoVo. In words: Cytotoxic activity against solid tumor, LoVo, (human colon adenocarcinoma) Concentration of agent required to reduce cell viability by 90%. It is filed as functional. An outline of the steps:
as §1

Assay [29] concerns HL-60. As to the kind of experiment: Relative cytotoxicity against Human promyelocytic Leukemia(HL-60) cells; Value is in range, activity expressed as IC90. In kind it is functional. Put shortly:
as §2

The nature of assay [30]: Ratio of antilog(mean log IC50 in bone marrow sample) and antolog(mean log IC50) in HL-60). In kind it is functional. An outline of the steps: as §2
The test system of assay [31] is P388. As to the kind of experiment: In vivo antitumor activity against Murine P388 Leukemia at 6.67 mg/kg dose;(Median survival time of treated mice)/(median survival time of controls) x100. It is filed as functional, Mus musculus. Put shortly:
as §4

Assay [32] can be described thus: Ratio of antilog(mean log IC50 in bone marrow sample) and antolog(mean log IC90) in HL-60). It is filed as functional. Put shortly:
as §2

Assay [33] relates to B16. As to the kind of experiment: Cytotoxic activity against solid tumor, B16 (murine melanoma) Concentration of agent required to reduce cell viability by 50%. The note with it: Mus musculus. In kind it is functional, cell-based. An outline of the steps: as §1
Assay [34] has as its system CHO. As to the kind of experiment: Cytotoxic activity against solid tumor, CHO (Chinese hamster ovaric carcinoma) Concentration of agent required to reduce cell viability by 50%. It is filed as functional, cell-based. To be noted: Cricetulus griseus. Put shortly:
as §1

Assay [35] relates to HL-60. In words: Relative cytotoxicity against Human promyelocytic Leukemia(HL-60) cells; Value is in range, activity expressed as IC50. It is filed as functional, cell-based. Put shortly: as §2
Assay [36] is filed under the species Homo sapiens. In words: Relative cytotoxicity against Human bone marrow samples; Value is in range, activity expressed as IC90. In kind it is functional. Put shortly: as §2
A short description of assay [37]: Ratio of antilog(mean log IC90 in bone marrow sample) and antolog(mean log IC90) in HL-60). It is filed as functional. Put shortly: as §2
The subject of assay [38] is LoVo. In words: Cytotoxic activity against solid tumor, LoVo, (human colon adenocarcinoma) Concentration of agent required to reduce cell viability by 50%. It is filed as functional, cell-based. Put shortly:
as §1

Structures are written as SMILES. Some results are limits rather than exact numbers.

What is called IC50 is the concentration needed to halve the response being measured. Lower therefore signals greater potency in that assay. In general, IC90 refers to the point of the concentration-response curve where the effect stands at 90%. Lower therefore signals greater potency. The term T/C denotes the result in the treated group divided by that in the control group, in per cent.

Turning to `COc1cc([C@@H]2c3cc4c(cc3[C@@H](O[C@@H]3O[C@@H]5CO[C@@H](C)O[C@H]5[C@H](O)[C@H]3O)[C@H]3COC(=O)[C@H]23)OCO4)cc(OC)c1O` [ETOPOSIDE], the IC50 was 0.35 µM in assay [1]; 0.24 µM in assay [4]; 0.99 µM in assay [6]; 0.32 µM in assay [8]; 1.1 µM in assay [10]; 1.2 µM in [11]. Besides, the IC50 is 2.3 µM in [12] and 0.367 µM in assay [16]. The IC90 in [2] came out at 44 µM; in assay [5], 3.1 µM; in assay [6], 7.02 µM; in assay [7], 0.63 µM; in assay [13], 0.73 µM; in [14], 1.9 µM. The figures for the IC90 in assay [17] and in [18] were 7.7 µM and 4.5 µM, respectively. Besides, the figures for the Ratio in assay [3], in assay [9] and in assay [15] were 5.6, 0.9 and 1.8, respectively.

Take `CCn1c2cc(Cl)c(N)cc2c(=O)c2c(O)cc(OC)cc21`: 16 µM corresponded to half-maximal inhibition in [4] (IC50). In assay [7], this compound showed an IC90 greater than 100 µM.

In the case of `COc1cc(O)c2c(=O)c3cc(N)c(N4CCN(C)CC4)cc3n(C)c2c1`, the IC50 in [4] was determined as 3.4 µM; in assay [11], 23 µM. The values for the IC90 in [5] and in [7] were 33 µM and 6.8 µM, respectively.

On to `CCn1c2cc(N3CCN(C)CC3)c(N)cc2c(=O)c2c(O)cc(O)cc21`, for which the 90% effect concentration (IC90) was found to be 19 µM in assay [19]; 13 µM in assay [22]; 34 µM in [23]; 19 µM in [25]; 47 µM in assay [28]; 42.6 µM in assay [29]. The figures for the IC90 in assay [36] and in assay [18] were 20.3 µM and 17 µM, respectively. Also, the IC50 in [20] is 4.6 µM; in assay [24] it was 3.27 µM; in assay [27], 23 µM; in assay [10] it was 11 µM; in assay [33] it was 9.9 µM; in assay [34], 5.8 µM. In addition, the figures for the IC50 in [35] and in [38] were 27.7 µM and 17 µM, respectively. Moreover, the values for the T/C in assay [21], in [26] and in assay [31] were 132%, 116% and 115%, respectively. For the same compound, the Ratio worked out at 0.1 in assay [30], 0.1 in assay [32] and 0.5 in assay [37].

Turning to `CCn1c2cc(Cl)c(N)cc2c(=O)c2c(OC)cc(OC)cc21`, the IC50 in assay [4] came out at 14 µM; in [11], 16 µM. The IC90 turned out to be 62 µM in assay [5] and 33 µM in [7].

Regarding `CCn1c2cc(N3CCN(C)CC3)c(N)cc2c(=O)c2c(OC)cc(OC)cc21`, the IC50 in [4] came to 16 µM; in assay [11], 61 µM. Besides, the results for the IC90 in assay [5] and in assay [7] were 99 µM and 26 µM, respectively.
